Blank lines part the entries; values can stand above or below the compound they belong to.
Assays:
[1] = target: Metabotropic glutamate receptor 1 (Rattus norvegicus) (UniProt P23385); test: Binding affinity to mGluR1 in Sprague-Dawley rat cerebellum at 0.023 nM after 30 mins by autoradiography; assay type: tissue-based; conditions: tested as the 18F-labelled form
In short: (§1)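 Rat brain sections were preincubated 3 × 5 min at room temperature in 50 mM Tris–HCl, pH 7.4, with 1.2 mM MgCl2 and 2 mM CaCl2. They were then incubated 30 min at room temperature in fresh buffer with 0.023 nM [18F]ligand, alone or with MPEP at two levels. Sections were washed 3 × 5 min in cold buffer, rinsed in cold water and dried. Imaging-plate autoradiography followed; regional PSL/mm2 was taken minus 1.5 PSL/mm2 background. Means ± SD, n = 6–8 per group.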

[2] = target: Metabotropic glutamate receptor 1 (Rattus norvegicus) (UniProt P23385); test: Binding affinity to mGluR1 in Sprague-Dawley rat thalamus at 0.023 nM after 30 mins by autoradiography; assay type: tissue-based; conditions: tested as the 18F-labelled form; in short: as §1
[3] = target: Metabotropic glutamate receptor 1 (Rattus norvegicus) (UniProt P23385); test: Binding affinity to mGluR1 in Sprague-Dawley rat hippocampus at 0.023 nM after 30 mins by autoradiography; assay type: tissue-based; conditions: tested as the 18F-labelled form; in short: as §1
[4] = target: Metabotropic glutamate receptor 1 (Rattus norvegicus) (UniProt P23385); test: Binding affinity to mGluR1 in Sprague-Dawley rat olfactory bulb at 0.023 nM after 30 mins by autoradiography; conditions: tested as the 18F-labelled form; in short: as §1
[5] = target: Metabotropic glutamate receptor 1 (Rattus norvegicus) (UniProt P23385); test: Binding affinity to mGluR1 in Sprague-Dawley rat striatum at 0.023 nM after 30 mins by autoradiography; conditions: tested as the 18F-labelled form; in short: as §1
[6] = target: Metabotropic glutamate receptor 1 (Rattus norvegicus) (UniProt P23385); test: Binding affinity to mGluR1 in Sprague-Dawley rat cerebral cortex at 0.023 nM after 30 mins by autoradiography; assay type: tissue-based; conditions: tested as the 18F-labelled form; in short: as §1
[7] = target: Metabotropic glutamate receptor 1 (Rattus norvegicus) (UniProt P23385); test: Binding affinity to mGluR1 in Sprague-Dawley rat pons-medulla at 0.023 nM after 30 mins by autoradiography; conditions: tested as the 18F-labelled form; in short: as §1
[8] = target: Metabotropic glutamate receptor 1 (Rattus norvegicus) (UniProt P23385); test: Binding affinity to mGluR1 in Sprague-Dawley rat whole brain assessed as reduction of total radioactivity at 0.023 nM after 30 mins by autoradiography in presence of mGluRl antagonist FPTQ; design: scale not given: the % may be the effect or the level left
[9] = target: Metabotropic glutamate receptor 1 (Rattus norvegicus) (UniProt P23385); test: Binding affinity to mGluR1 in Sprague-Dawley rat whole brain at 0.023 nM after 30 mins by autoradiography in presence of mGluRl antagonist JNJ-16259685
In short: (§2)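 Sections were incubated as for the regional assay: 0.023 nM [18F]ligand, 30 min at room temperature, in 50 mM Tris–HCl pH 7.4 with MgCl2 and CaCl2, after 3 × 5 min preincubation. Unlabeled ligand or JNJ-16259685 was co-incubated to define specific binding. Sections were washed cold and exposed to imaging plates. ROIs covered the whole brain; values are PSL/mm2 minus background. n = 6–8.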

[10] = target: Metabotropic glutamate receptor 1 (Rattus norvegicus) (UniProt P23385); test: Binding affinity to mGluR1 in Sprague-Dawley rat whole brain at 0.023 nM after 30 mins by autoradiography in presence of mGluRl antagonist FPTQ; in short: as §2
[11] = target: Metabotropic glutamate receptor 1 (Rattus norvegicus) (UniProt P23385); test: Binding affinity to mGluR1 in Sprague-Dawley rat cerebellum at 0.023 nM after 30 mins by autoradiography in presence of 1 uM of mGluR5 antagonist MPEP; assay type: tissue-based; conditions: tested as the 18F-labelled form; in short: as §1
[12] = target: Metabotropic glutamate receptor 1 (Rattus norvegicus) (UniProt P23385); test: Binding affinity to mGluR1 in Sprague-Dawley rat thalamus at 0.023 nM after 30 mins by autoradiography in presence of 1 uM of mGluR5 antagonist MPEP; assay type: tissue-based; conditions: tested as the 18F-labelled form; in short: as §1
[13] = target: Metabotropic glutamate receptor 1 (Rattus norvegicus) (UniProt P23385); test: Binding affinity to mGluR1 in Sprague-Dawley rat hippocampus at 0.023 nM after 30 mins by autoradiography in presence of 1 uM of mGluR5 antagonist MPEP; assay type: tissue-based; conditions: tested as the 18F-labelled form; in short: as §1
[14] = target: Metabotropic glutamate receptor 1 (Rattus norvegicus) (UniProt P23385); test: Binding affinity to mGluR1 in Sprague-Dawley rat olfactory bulb at 0.023 nM after 30 mins by autoradiography in presence of 1 uM of mGluR5 antagonist MPEP; conditions: tested as the 18F-labelled form; in short: as §1
[15] = target: Metabotropic glutamate receptor 1 (Rattus norvegicus) (UniProt P23385); test: Binding affinity to mGluR1 in Sprague-Dawley rat striatum at 0.023 nM after 30 mins by autoradiography in presence of 1 uM of mGluR5 antagonist MPEP; assay type: tissue-based; conditions: tested as the 18F-labelled form; in short: as §1
[16] = target: Metabotropic glutamate receptor 1 (Rattus norvegicus) (UniProt P23385); test: Binding affinity to mGluR1 in Sprague-Dawley rat cerebral cortex at 0.023 nM after 30 mins by autoradiography in presence of 1 uM of mGluR5 antagonist MPEP; assay type: tissue-based; conditions: tested as the 18F-labelled form; in short: as §1
[17] = target: Metabotropic glutamate receptor 1 (Rattus norvegicus) (UniProt P23385); test: Binding affinity to mGluR1 in Sprague-Dawley rat pons-medulla at 0.023 nM after 30 mins by autoradiography in presence of 1 uM of mGluR5 antagonist MPEP; conditions: tested as the 18F-labelled form; in short: as §1
[18] = target: Metabotropic glutamate receptor 1 (Rattus norvegicus) (UniProt P23385); test: Binding affinity to mGluR1 in Sprague-Dawley rat cerebellum at 0.023 nM after 30 mins by autoradiography in presence of 10 uM of mGluR5 antagonist MPEP; assay type: tissue-based; conditions: tested as the 18F-labelled form; in short: as §1
[19] = target: Metabotropic glutamate receptor 1 (Rattus norvegicus) (UniProt P23385); test: Binding affinity to mGluR1 in Sprague-Dawley rat thalamus at 0.023 nM after 30 mins by autoradiography in presence of 10 uM of mGluR5 antagonist MPEP; conditions: tested as the 18F-labelled form; in short: as §1
[20] = target: Metabotropic glutamate receptor 1 (Rattus norvegicus) (UniProt P23385); test: Binding affinity to mGluR1 in Sprague-Dawley rat hippocampus at 0.023 nM after 30 mins by autoradiography in presence of 10 uM of mGluR5 antagonist MPEP; assay type: tissue-based; conditions: tested as the 18F-labelled form; in short: as §1
[21] = target: Metabotropic glutamate receptor 1 (Rattus norvegicus) (UniProt P23385); test: Binding affinity to mGluR1 in Sprague-Dawley rat olfactory bulb at 0.023 nM after 30 mins by autoradiography in presence of 10 uM of mGluR5 antagonist MPEP; conditions: tested as the 18F-labelled form; in short: as §1
[22] = target: Metabotropic glutamate receptor 1 (Rattus norvegicus) (UniProt P23385); test: Binding affinity to mGluR1 in Sprague-Dawley rat striatum at 0.023 nM after 30 mins by autoradiography in presence of 10 uM of mGluR5 antagonist MPEP; assay type: tissue-based; conditions: tested as the 18F-labelled form; in short: as §1
[23] = target: Metabotropic glutamate receptor 1 (Rattus norvegicus) (UniProt P23385); test: Binding affinity to mGluR1 in Sprague-Dawley rat cerebral cortex at 0.023 nM after 30 mins by autoradiography in presence of 10 uM of mGluR5 antagonist MPEP; assay type: tissue-based; conditions: tested as the 18F-labelled form; in short: as §1
[24] = target: Metabotropic glutamate receptor 1 (Rattus norvegicus) (UniProt P23385); test: Binding affinity to mGluR1 in Sprague-Dawley rat pons-medulla at 0.023 nM after 30 mins by autoradiography in presence of 10 uM of mGluR5 antagonist MPEP; conditions: tested as the 18F-labelled form; in short: as §1
[25] = target: Metabotropic glutamate receptor 1 (Rattus norvegicus) (UniProt P23385); test: Binding affinity to mGluR1 in Sprague-Dawley rat brain assessed as decrease of total binding at 0.023 nM after 30 mins by autoradiography in presence of 10 uM of mGluR5 antagonist MPEP; assay type: tissue-based; design: scale not given: the % may be the effect or the level left; in short: as §1
[26] = target: T1, Metabotropic glutamate receptor 1 (Homo sapiens, UniProt Q13255); test: Binding affinity to human mGluR1
[27] = target: Metabotropic glutamate receptor 1 (Mus musculus, UniProt P97772); test: Binding affinity to mouse mGluR1
[28] = target: T1, Metabotropic glutamate receptor 1; test: Binding affinity to mGluR1

Sequence of Metabotropic glutamate receptor 1 (Rattus norvegicus) (P23385 19-1199 limits assumed): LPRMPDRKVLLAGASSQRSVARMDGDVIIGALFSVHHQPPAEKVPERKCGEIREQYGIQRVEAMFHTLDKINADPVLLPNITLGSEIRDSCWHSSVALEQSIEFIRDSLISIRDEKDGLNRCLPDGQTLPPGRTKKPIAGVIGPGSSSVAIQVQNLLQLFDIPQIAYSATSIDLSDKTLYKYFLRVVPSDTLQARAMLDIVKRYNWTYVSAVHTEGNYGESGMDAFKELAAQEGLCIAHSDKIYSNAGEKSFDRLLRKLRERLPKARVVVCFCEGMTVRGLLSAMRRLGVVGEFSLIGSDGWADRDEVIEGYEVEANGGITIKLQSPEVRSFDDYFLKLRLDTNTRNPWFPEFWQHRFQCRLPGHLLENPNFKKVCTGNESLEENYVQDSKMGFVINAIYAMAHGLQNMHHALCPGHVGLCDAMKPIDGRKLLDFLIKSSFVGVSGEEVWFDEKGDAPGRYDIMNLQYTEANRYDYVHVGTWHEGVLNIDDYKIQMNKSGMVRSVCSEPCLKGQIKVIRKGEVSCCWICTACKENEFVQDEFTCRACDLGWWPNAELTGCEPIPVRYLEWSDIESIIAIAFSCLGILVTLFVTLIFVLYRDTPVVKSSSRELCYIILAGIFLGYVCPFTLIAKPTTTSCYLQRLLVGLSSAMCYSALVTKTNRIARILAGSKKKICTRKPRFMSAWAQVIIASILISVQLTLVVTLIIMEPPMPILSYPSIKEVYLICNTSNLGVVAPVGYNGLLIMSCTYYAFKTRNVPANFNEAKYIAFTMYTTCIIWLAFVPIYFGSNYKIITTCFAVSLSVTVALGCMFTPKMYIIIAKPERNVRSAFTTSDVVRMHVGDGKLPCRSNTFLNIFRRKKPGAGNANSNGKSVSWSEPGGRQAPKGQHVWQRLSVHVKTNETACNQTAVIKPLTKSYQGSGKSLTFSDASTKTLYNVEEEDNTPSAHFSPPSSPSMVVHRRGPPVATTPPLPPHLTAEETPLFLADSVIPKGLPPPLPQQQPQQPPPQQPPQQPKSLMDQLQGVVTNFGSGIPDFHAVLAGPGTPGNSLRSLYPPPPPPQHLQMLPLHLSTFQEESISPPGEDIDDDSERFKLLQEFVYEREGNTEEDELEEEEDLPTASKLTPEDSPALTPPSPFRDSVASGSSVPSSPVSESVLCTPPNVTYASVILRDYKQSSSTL
T1 sequence (Q13255 whole entry): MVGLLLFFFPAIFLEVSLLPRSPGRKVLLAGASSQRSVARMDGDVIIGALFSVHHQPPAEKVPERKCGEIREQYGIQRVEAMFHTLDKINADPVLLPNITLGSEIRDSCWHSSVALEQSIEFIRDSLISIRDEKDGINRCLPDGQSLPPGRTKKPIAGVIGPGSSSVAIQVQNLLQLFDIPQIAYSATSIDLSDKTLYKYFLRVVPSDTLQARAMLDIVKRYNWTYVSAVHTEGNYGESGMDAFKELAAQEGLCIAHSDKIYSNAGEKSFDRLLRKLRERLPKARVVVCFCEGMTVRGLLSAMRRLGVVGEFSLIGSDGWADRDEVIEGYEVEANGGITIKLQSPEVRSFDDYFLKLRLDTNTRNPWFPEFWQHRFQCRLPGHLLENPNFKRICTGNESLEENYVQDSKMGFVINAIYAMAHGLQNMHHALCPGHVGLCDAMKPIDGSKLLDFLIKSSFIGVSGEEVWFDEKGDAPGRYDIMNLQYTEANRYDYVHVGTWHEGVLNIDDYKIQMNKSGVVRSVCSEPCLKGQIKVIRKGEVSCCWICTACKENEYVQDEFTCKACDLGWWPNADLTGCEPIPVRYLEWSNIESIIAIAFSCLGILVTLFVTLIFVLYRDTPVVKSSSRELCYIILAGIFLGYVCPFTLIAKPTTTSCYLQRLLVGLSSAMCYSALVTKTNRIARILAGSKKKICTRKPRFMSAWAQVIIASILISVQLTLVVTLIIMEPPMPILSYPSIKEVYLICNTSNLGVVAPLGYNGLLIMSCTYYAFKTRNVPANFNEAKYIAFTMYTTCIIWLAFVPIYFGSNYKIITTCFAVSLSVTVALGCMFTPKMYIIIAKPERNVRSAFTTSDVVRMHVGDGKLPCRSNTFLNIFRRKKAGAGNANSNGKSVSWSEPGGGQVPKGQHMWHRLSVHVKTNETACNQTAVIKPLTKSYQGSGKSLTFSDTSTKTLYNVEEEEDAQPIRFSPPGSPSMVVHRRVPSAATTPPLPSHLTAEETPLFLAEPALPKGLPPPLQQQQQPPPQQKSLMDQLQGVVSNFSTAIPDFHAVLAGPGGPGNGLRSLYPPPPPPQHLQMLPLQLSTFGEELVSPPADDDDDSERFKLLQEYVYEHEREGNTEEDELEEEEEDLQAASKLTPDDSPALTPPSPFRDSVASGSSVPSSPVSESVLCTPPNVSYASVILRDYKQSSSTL
Sequence of Metabotropic glutamate receptor 1 (Mus musculus, UniProt P97772) (P97772 whole entry): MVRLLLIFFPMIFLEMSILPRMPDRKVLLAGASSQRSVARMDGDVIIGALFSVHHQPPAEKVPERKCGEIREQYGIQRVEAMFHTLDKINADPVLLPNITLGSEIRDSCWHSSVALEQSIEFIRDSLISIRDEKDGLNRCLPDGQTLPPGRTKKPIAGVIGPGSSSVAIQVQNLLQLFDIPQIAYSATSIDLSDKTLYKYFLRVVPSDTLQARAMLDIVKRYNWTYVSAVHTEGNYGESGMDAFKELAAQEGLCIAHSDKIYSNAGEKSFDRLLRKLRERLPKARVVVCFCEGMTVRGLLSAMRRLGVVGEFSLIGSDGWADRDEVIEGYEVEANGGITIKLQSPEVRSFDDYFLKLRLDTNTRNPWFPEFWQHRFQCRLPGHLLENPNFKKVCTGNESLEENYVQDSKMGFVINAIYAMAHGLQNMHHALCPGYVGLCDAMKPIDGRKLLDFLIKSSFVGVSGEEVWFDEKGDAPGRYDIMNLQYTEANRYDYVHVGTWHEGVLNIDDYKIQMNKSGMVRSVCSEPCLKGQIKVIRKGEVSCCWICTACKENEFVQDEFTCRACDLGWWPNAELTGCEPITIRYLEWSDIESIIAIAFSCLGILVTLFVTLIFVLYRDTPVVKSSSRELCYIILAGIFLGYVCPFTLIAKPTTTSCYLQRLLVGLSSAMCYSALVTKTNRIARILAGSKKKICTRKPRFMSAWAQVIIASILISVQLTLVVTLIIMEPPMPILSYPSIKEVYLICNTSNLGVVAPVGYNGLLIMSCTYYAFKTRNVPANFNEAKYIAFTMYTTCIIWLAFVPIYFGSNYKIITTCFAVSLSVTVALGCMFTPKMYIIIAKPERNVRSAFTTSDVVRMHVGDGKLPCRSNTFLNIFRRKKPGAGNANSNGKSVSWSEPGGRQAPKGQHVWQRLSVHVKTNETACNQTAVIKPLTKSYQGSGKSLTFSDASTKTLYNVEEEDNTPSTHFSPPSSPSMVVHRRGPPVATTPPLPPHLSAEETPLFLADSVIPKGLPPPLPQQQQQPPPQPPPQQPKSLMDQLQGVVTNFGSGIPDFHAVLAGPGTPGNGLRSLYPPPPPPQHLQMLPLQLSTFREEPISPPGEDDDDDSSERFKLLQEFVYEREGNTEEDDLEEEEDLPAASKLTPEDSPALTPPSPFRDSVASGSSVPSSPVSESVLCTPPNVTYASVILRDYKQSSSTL

- Ki [28]: 4.8 nM
SMILES: COCCN([11CH3])Cc1ccc2nc3sc(C(=O)N(C)C4CCCCC4)cn3c2c1

- Ki [28]: 0.4 nM
SMILES: CCCN1Cc2cc(-c3nnn(-c4cccnc4[18F])c3C)ccc2C1=O

Further lines, the compound ahead of its results:

SMILES: Cc1c(-c2ccc3ncccc3c2)nnn1-c1cccnc1F
- Activity [1]: 409 PSL/mm2
- Activity [2]: 189 PSL/mm2
- Activity [3]: 112 PSL/mm2
- Activity [4]: 88.7 PSL/mm2
- Activity [5]: 70.7 PSL/mm2
- Activity [6]: 28.2 PSL/mm2
- Activity [7]: 17.5 PSL/mm2
- Activity [8]: < 3%
- Activity [9]: 0.5 PSL/mm2
- Activity [10]: 0.6 PSL/mm2
- Activity [11]: 398 PSL/mm2
- Activity [12]: 169 PSL/mm2
- Activity [13]: 97.4 PSL/mm2
- Activity [14]: 76 PSL/mm2
- Activity [15]: 61.7 PSL/mm2
- Activity [16]: 23.6 PSL/mm2
- Activity [17]: 15.2 PSL/mm2
- Activity [18]: 285 PSL/mm2
- Activity [19]: 116 PSL/mm2
- Activity [20]: 69.4 PSL/mm2
- Activity [21]: 49 PSL/mm2
- Activity [22]: 40.1 PSL/mm2
- Activity [23]: 15.7 PSL/mm2
- Activity [24]: 9.5 PSL/mm2
- Activity [25]: 30%
- IC50 [26]: 3.6 nM
- IC50 [27]: 1.4 nM

SMILES: CCc1cc2cc(C(=O)[C@H]3CC[C@@H](OC)CC3)ccc2nc1[11CH3]
- Ki [28]: 0.87 nM

SMILES: CO[C@H]1CC[C@@H](C(=O)c2ccc3nc4c(cc3c2)CCCO4)CC1
- Ki [28]: 0.34 nM
